# Calls of active or inactive are those of the source. No cut-off for these calls is given here.
# Experiments:
# [1] = system: Nucleic Acid; assay: Binding affinity to poly(dA).poly(dT) duplex DNA assessed as change in thermal melting temperature at compound to DNA ratio of 0.25 by UV-vis spectroscopy; assay type: nucleic-acid assay
# [2] = biological target: DNA topoisomerase 2-alpha (Homo sapiens) (UniProt P11388); assay: Inhibition of human topoisomerase 2-mediated DNA relaxation assessed as double stranded break form by agarose gel electrophoresis
# How it was run: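 Supercoiled pUC19 (130 ng) with compound at 20 or 50 µM, or etoposide as control, was incubated with human topoisomerase II (4 units) for 45 min at 37 °C in cleavage buffer. The reaction was stopped with 0.25% SDS plus proteinase K for 30 min at 50 °C. DNA forms were separated on 1% agarose containing ethidium bromide in TBE.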
# [3] = system: Nucleic Acid; assay: Binding affinity to pBS 117bp DNA by DnaseI footprinting assay; assay type: nucleic-acid assay
# How it was run: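 Ligand and fragment were pre-incubated 15 min at 37 °C, then digested with DNase I at 0.001 unit/ml in 20 mM NaCl, 2 mM MgCl2, 2 mM MnCl2, pH 7.3. Products were resolved on a denaturing 8% polyacrylamide/8 M urea gel, with a G-track marker.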
# [4] = system: Calf thymus DNA; assay: Binding affinity to calf thymus DNA assessed as change in melting temperature at a compound to DNA molar ratio of 0.1 by UV-vis spectroscopy; assay type: nucleic-acid assay; conditions: Bos taurus
# How it was run: (§1)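 UV absorbance of DNA at 260 nm recorded every minute from 20 to 100 °C, ramping 1 °C/min in a thermostated quartz cell. Tm is taken as the midpoint of the hyperchromic transition. ΔTm = Tm(DNA+drug) − Tm(DNA alone). Calf-thymus DNA or poly(dAdT)2 was used at DNA/drug ratios from 0.1 to 1.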
# [5] = biological target: T1, DNA topoisomerase 1 (Homo sapiens) (UniProt P11387); assay: Inhibition of human topoisomerase 1-mediated DNA relaxation assessed as lack of nicking form by agarose gel electrophoresis
# T1 sequence (whole entry): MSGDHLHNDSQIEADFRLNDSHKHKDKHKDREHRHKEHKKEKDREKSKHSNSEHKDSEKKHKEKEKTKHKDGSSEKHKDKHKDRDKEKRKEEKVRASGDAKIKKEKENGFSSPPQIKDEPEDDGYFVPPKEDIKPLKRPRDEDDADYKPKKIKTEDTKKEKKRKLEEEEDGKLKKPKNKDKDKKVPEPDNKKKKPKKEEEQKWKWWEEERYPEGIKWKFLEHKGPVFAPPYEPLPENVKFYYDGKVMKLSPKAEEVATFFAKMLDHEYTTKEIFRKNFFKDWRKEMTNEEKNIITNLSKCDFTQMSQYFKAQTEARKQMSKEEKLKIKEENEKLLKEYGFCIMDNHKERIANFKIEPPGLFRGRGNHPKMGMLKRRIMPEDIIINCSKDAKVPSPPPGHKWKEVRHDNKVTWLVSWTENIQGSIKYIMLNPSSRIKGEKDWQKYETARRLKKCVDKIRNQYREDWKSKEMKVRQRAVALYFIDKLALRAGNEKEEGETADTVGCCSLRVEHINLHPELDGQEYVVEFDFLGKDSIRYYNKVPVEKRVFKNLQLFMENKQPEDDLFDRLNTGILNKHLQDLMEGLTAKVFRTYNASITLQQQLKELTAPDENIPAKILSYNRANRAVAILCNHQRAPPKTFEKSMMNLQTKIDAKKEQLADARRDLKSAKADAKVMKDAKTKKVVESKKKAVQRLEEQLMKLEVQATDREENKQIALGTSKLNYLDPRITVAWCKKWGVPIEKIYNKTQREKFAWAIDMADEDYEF
# How it was run: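 Supercoiled pUC19 (130 ng) was pre-incubated with compound at graded concentrations, or 20 or 50 µM in the cleavage assay. Human topoisomerase I (4 units) was then added for 45 min at 37 °C in 50 mM Tris pH 7.8, 50 mM KCl, 10 mM MgCl2, 1 mM DTT, 1 mM EDTA, 1 mM ATP. Camptothecin (20 µM) served as control. Samples ran on 1% agarose for 2 h at 120 V in TBE, with ethidium bromide either post-stained (relaxation) or included in the gel (cleavage).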
# [6] = system: HT-29; assay: Cell cycle arrest in human HT-29 cells assessed as accumulation at G2/M phase after 24 hrs using PI staining by flow cytometry; assay type: functional, cell-based
# How it was run: (§2)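 HT-29 cells, 3×10^5 per sample in exponential growth, were exposed to graded drug concentrations for 24 h. Cells were then trypsinised, fixed in 70% ethanol and stained 30 min in the dark with propidium iodide (50 µg/ml) plus RNase (100 µg/ml). DNA content was measured by flow cytometry, quantifying cell-cycle phases and the sub-G1 fraction.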
# [7] = system: Calf thymus DNA; assay: Binding affinity to calf thymus DNA assessed as change in melting temperature at a compound to DNA molar ratio of 0.25 by UV-vis spectroscopy; assay type: nucleic-acid assay; conditions: Bos taurus; how it was run: as §1
# [8] = system: HT-29; assay: Growth inhibition of human HT-29 cells by MTS assay; assay type: functional
# How it was run: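 HT-29 cells, 3×10^3 per well, were seeded 24 h before treatment with compound at 1 nM–100 µM, run as 3 series of duplicate or triplicate points. After 72 h at 37 °C, MTS tetrazolium was added for 2 h and absorbance read at 492 nm. GC50 is the concentration halving cell number versus untreated control wells.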
# [9] = system: HT-29; assay: Cell cycle arrest in human HT-29 cells assessed as reduction of cells in G1 phase after 24 hrs using PI staining by flow cytometry; assay type: functional, cell-based; how it was run: as §2
# [10] = system: COLO 205; assay: Growth inhibition of human COLO205 cells after 48 hrs by sulforhodamine B protein assay; assay type: functional; conditions: COLO 205, 48 h
# How it was run: (§3)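 NCI 60-cell-line screen. Dose–response used at least five concentrations in 10-fold dilutions with 48 h continuous drug exposure. Growth was estimated by sulforhodamine B protein staining. GI50 is the molar concentration giving 50% growth inhibition versus control.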
# [11] = system: Calf thymus DNA; assay: Binding affinity to calf thymus DNA assessed as change in melting temperature at a compound to DNA molar ratio of 0.5 by UV-vis spectroscopy; assay type: nucleic-acid assay; conditions: Bos taurus; how it was run: as §1
# [12] = system: Nucleic Acid; assay: Binding affinity to poly(dA).poly(dT) duplex DNA assessed as change in thermal melting temperature at compound to DNA ratio of 1 by UV-vis spectroscopy; assay type: nucleic-acid assay
# [13] = system: Calf thymus DNA; assay: Binding affinity to calf thymus DNA assessed as change in melting temperature at a compound to DNA molar ratio of 1 by UV-vis spectroscopy; assay type: nucleic-acid assay; conditions: Bos taurus; how it was run: as §1
# [14] = system: Nucleic Acid; assay: Binding affinity to poly(dA).poly(dT) duplex DNA assessed as change in thermal melting temperature at compound to DNA ratio of 0.1 by UV-vis spectroscopy; assay type: nucleic-acid assay
# [15] = system: Nucleic Acid; assay: Binding affinity to poly(dA).poly(dT) duplex DNA assessed as change in thermal melting temperature at compound to DNA ratio of 0.5 by UV-vis spectroscopy; assay type: nucleic-acid assay
# [16] = system: CCRF-CEM; assay: Growth inhibition of human CCRF-CEM cells after 48 hrs by sulforhodamine B protein assay; assay type: functional; how it was run: as §3
# [17] = system: HT-29; assay: Growth inhibition of human HT-29 cells after 48 hrs by sulforhodamine B protein assay; assay type: functional; conditions: HT-29, 48 h; how it was run: as §3
# [18] = system: HT-29; assay: Cell cycle arrest in human HT-29 cells assessed as accumulation at S phase at 25 uM after 24 hrs using PI staining by flow cytometry; assay type: functional; how it was run: as §2
# [19] = system: Calf thymus DNA; assay: Binding affinity to calf thymus DNA assessed as enhancement constant by fluorescence spectroscopy; assay type: nucleic-acid assay; conditions: Bos taurus
# How it was run: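 Drug at a fixed 20 µM in 1 ml BPE buffer in a 10 mm quartz cuvette, titrated with CT-DNA at 10–200 µM base pairs. Excitation was set at each compound's own wavelength (276–319 nm). Constants came from Stern–Volmer plots of F0/F against CT-DNA concentration, with the slope taken as Ksv.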
# [20] = system: ACHN; assay: Growth inhibition of human ACHN cells after 48 hrs by sulforhodamine B protein assay; assay type: functional; how it was run: as §3
# [21] = system: OVCAR-3; assay: Growth inhibition of human OVCAR-3 cells after 48 hrs by sulforhodamine B protein assay; assay type: functional; conditions: OVCAR-3, 48 h; how it was run: as §3
# [22] = system: CAKI-1; assay: Growth inhibition of human Caki1 cells after 48 hrs by sulforhodamine B protein assay; assay type: functional; conditions: CAKI-1, 48 h; how it was run: as §3
# [23] = system: UO-31; assay: Growth inhibition of human UO31 cells after 48 hrs by sulforhodamine B protein assay; assay type: functional; conditions: UO-31, 48 h; how it was run: as §3
# [24] = system: IGROV-1; assay: Growth inhibition of human IGROV1 cells after 48 hrs by sulforhodamine B protein assay; assay type: functional; conditions: IGROV-1, 48 h; how it was run: as §3
# [25] = system: SW-620; assay: Growth inhibition of human SW620 cells after 48 hrs by sulforhodamine B protein assay; assay type: functional; conditions: SW-620, 48 h; how it was run: as §3
# [26] = system: HT-29; assay: Cell cycle arrest in human HT-29 cells assessed as accumulation at G2/M phase at 25 uM after 24 hrs using PI staining by flow cytometry; assay type: functional, cell-based; how it was run: as §2
# [27] = system: SK-MEL-5; assay: Growth inhibition of human SK-MEL-5 cells after 48 hrs by sulforhodamine B protein assay; assay type: functional; conditions: SK-MEL-5, 48 h; how it was run: as §3
# [28] = system: HT-29; assay: Cell cycle arrest in human HT-29 cells at 25 uM after 24 hrs using PI staining by flow cytometry
# [29] = system: HT-29; assay: Cell cycle arrest in human HT-29 cells assessed as accumulation at S phase at 10 uM after 24 hrs using PI staining by flow cytometry; assay type: functional; how it was run: as §2
# DNA topoisomerase 2-alpha (Homo sapiens), sequence (P11388 whole entry): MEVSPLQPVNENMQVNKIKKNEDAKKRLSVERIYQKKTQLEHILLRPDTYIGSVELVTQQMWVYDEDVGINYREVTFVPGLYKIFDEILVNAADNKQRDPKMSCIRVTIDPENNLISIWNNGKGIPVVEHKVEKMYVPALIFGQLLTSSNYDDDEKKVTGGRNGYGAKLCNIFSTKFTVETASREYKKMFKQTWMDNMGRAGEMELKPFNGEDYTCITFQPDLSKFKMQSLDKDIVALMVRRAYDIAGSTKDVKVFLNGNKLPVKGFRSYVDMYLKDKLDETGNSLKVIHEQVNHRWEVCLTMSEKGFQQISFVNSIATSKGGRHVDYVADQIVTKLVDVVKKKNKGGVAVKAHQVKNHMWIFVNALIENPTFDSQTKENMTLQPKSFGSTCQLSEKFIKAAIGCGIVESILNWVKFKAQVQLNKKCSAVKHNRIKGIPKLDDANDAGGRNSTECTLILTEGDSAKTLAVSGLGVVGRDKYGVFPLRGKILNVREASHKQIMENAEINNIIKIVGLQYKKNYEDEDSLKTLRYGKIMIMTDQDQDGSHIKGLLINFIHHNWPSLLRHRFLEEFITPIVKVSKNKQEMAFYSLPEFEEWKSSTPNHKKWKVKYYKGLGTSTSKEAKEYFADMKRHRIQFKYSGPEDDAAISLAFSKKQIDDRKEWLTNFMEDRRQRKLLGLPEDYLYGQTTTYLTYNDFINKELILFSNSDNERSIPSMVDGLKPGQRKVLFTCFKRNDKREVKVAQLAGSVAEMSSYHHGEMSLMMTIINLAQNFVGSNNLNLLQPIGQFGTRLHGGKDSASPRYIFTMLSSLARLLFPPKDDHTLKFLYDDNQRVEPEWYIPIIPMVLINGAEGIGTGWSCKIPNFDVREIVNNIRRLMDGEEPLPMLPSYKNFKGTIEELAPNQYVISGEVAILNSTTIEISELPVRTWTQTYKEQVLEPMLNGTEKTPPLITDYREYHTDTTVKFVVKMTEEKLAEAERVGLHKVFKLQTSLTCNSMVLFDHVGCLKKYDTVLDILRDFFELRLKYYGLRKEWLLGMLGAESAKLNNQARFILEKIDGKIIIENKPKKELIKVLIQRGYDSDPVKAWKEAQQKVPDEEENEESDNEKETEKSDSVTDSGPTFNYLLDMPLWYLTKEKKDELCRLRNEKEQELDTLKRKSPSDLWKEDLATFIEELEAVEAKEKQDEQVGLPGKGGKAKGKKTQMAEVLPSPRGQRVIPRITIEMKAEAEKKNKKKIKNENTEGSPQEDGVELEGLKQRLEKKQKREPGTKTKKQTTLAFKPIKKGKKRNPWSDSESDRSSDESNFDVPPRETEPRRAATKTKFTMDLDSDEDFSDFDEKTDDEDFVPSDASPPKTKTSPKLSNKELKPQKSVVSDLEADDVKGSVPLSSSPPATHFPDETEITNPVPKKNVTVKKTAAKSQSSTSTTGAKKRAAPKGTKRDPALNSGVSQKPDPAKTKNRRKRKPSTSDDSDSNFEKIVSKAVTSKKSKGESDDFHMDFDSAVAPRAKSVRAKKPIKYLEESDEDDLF
ΔTm [1] [°C],Activity [2],Activity [3],ΔTm [4] [°C],Activity [5],ΔTm [7] [°C],GI50 [8] [nM],ΔTm [11] [°C],ΔTm [12] [°C],ΔTm [13] [°C],ΔTm [14] [°C],ΔTm [15] [°C],GI50 ([17]; read-out: GI50) [nM],GI50 ([17]; read-out: pGI50 (converted)) [nM],SMILES,Activity [6],Activity [9],Activity [18] [%],GI50 ([23]; read-out: GI50) [nM],GI50 ([23]; read-out: pGI50 (converted)) [nM],other results
8.9,Active,Active,0,Active,4.4,10100,4.4,17.5,7.3,2.9,11.6,10300,1020,CN(C)CCCNC(=O)c1cc2c3ccccc3[nH]c2c2ncccc12,Active,Active,31.7,–,–,GI50 ([10]; read-out: GI50): 4430 nM; GI50 ([10]; read-out: pGI50 (converted)): 4470 nM; GI50 ([16]; read-out: GI50): 4310 nM; GI50 ([16]; read-out: pGI50 (converted)): 4270 nM; Activity [19]: 5.94 ×10² /M; GI50 ([20]; read-out: GI50): 5240 nM; GI50 ([20]; read-out: pGI50 (converted)): 5250 nM
11.8,Active,Active,0,Active,3,11500,2.9,18.9,7.3,2.9,14.5,5270,5250,CN(C)CCNC(=O)c1cc2c3ccccc3[nH]c2c2ncccc12,Active,Active,32.6,2130,2090,GI50 ([21]; read-out: GI50): 25.4 nM; GI50 ([21]; read-out: pGI50 (converted)): 25.1 nM; GI50 ([22]; read-out: GI50): 515 nM; GI50 ([22]; read-out: pGI50 (converted)): 525 nM; GI50 ([24]; read-out: GI50): 1140 nM; GI50 ([24]; read-out: pGI50 (converted)): 1100 nM
–,Active,–,–,–,–,–,–,–,–,–,–,–,–,COc1cc([C@@H]2c3cc4c(cc3[C@@H](O[C@@H]3O[C@@H]5CO[C@@H](C)O[C@H]5[C@H](O)[C@H]3O)[C@H]3COC(=O)[C@H]23)OCO4)cc(OC)c1O,–,–,–,–,–,–
14.7,Active,Active,1.5,Active,7.4,3200,7.3,24.9,11.7,6.1,18.9,2330,2340,CN(C)CCNC(=O)c1cc2c3cc(Cl)ccc3[nH]c2c2ncccc12,–,–,–,1100,1100,GI50 ([25]; read-out: GI50): 1470 nM; GI50 ([25]; read-out: pGI50 (converted)): 1480 nM; Activity [26]: Active; GI50 ([27]; read-out: GI50): 1340 nM; GI50 ([27]; read-out: pGI50 (converted)): 1350 nM; Activity [28]: Active; Activity [29]: 37%

# Reference: ChEMBL document CHEMBL1153602, “Photochemical electrocyclisation of 3-vinylindoles to pyrido[2,3-a]-, pyrido[4,3-a]- and thieno[2,3-a]-carbazoles: design, synthesis, DNA binding and antitumor cell cytotoxicity” (2009)
